# The source made the active and inactive calls. The calls are words filed in the database; no cut-off is given here.
# Tests used:
# Mus musculus [1] = test: Anticonvulsant activity in albino Carworth Farms No.1 mouse assessed as protection against subcutaneous metrazol-induced seizure at 300 mg/kg, ip after 4 hrs; assay type: functional, organism-based; set-up: dose 300 mg/kg
# In short: (§1)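 Mouse scMET test. Compound given i.p. (30, 100 or 300 mg/kg) in 0.5% methylcellulose. Pentylenetetrazole 85 mg/kg (CD97) given s.c. at 0.5 or 4 h, then mice observed for 30 min. Protection is absence of clonic spasms; scored as protected/tested.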
# Mus musculus [2] = test: Anticonvulsant activity in albino Carworth Farms No.1 mouse assessed as protection against electric-current for 3 secs-induced seizure at 75 mg/kg, ip after 0.5 hrs by 6Hz minimal clonic seizure test; assay type: functional, organism-based; set-up: dose 75 mg/kg
# In short: (§2)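 6 Hz psychomotor seizure test in mice. Compound given i.p. as a suspension in 0.5% methylcellulose. Corneal stimulation at 32 mA, 0.2-ms monopolar rectangular pulses at 6 Hz for 3 s, from a constant-current device. Tests run 0.25–4 h after dosing. A mouse counted as protected if it resumed normal exploratory behaviour within 10 s; scored as protected/tested.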
# Rattus norvegicus [3] = test: Anticonvulsant activity in po dosed albino Sprague-Dawley rat assessed as time needs to show peak effect for protection against maximal electroshock-induced seizure after 0.25 hrs; assay type: functional
# In short: (§3)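 Rats dosed orally, compound in 0.5% methylcellulose. MES at 150 mA, 60 Hz, 0.2 s; scMET with pentylenetetrazole 70 mg/kg s.c. plus 30 min observation; rotorod for toxicity.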
# Rattus norvegicus [4] = test: Toxicity in albino Sprague-Dawley rat pilocarpine-induced status epilepticus model assessed as change in body weight in non-protected rat at 130 mg/kg, ip measured after 24 hrs of time from first stage 3 seizures; assay type: organism-based; set-up: dose 130 mg/kg, route intraperitoneal; conditions: in vivo
# In short: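 Male albino Sprague-Dawley rats (150–180 g) received compound i.p., then a pilocarpine challenge immediately (0 min) or 30 min after treatment. The outcome was protection or no protection from seizures, scored as number protected/number tested. Average body weight change (g) ± S.E.M. was reported separately for protected and non-protected rats.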
# Rattus norvegicus [5] = test: Anticonvulsant activity in albino Sprague-Dawley rat assessed as protection against pilocarpine-induced status epilepticus at 130 mg/kg, ip measured after time from first stage 3 seizures; assay type: functional, organism-based; set-up: dose 130 mg/kg
# In short: (§4)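 Male albino Sprague-Dawley rats, 150–180 g. Compound given i.p., then a challenge dose of pilocarpine at 0 min or at 30 min. Outcome scored as protection or no protection from seizures (protected/tested), with body weight change recorded.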
# Mus musculus [6] = test: Neurotoxicity in albino Carworth Farms No.1 mouse assessed as motor impairment at 100 mg/kg, ip after 0.5 hrs by rotarod test; assay type: toxicity, organism-based; set-up: dose 100 mg/kg, route intraperitoneal; conditions: in vivo
# In short: (§5)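 Rotorod neurotoxicity in mice at 6 r.p.m. Compound given i.p. (30, 100, 300 mg/kg) in 0.5% methylcellulose; tested at 30 min and 4 h. Impairment is inability to keep equilibrium on the rod for a given time; scored as impaired/tested.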
# Mus musculus [7] = test: Anticonvulsant activity in albino Carworth Farms No.1 mouse assessed as protection against electric-current for 3 secs-induced seizure at 100 mg/kg, ip after 2 hrs by 6Hz minimal clonic seizure test; assay type: functional, organism-based; set-up: dose 100 mg/kg; in short: as §2
# Rattus norvegicus [8] = species: Rattus norvegicus; test: Inhibition of voltage-gated sodium channel in Wistar rat cerebral prefrontal coronal slices assessed as decrease of […] current-induced current amplitude at 100 uM after 5 mins by whole cell voltage clamp method (reference value: 8 +/- 2.3%); set-up: scale not given: the % may be the effect or the level left
# [9] = Neurotoxicity in ip dosed albino Carworth Farms No.1 mouse assessed as motor impairment after 0.25 hrs by rotarod test; assay type: toxicity, organism-based; conditions: Carworth Farms No.1 (albino), in vivo
# In short: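 Mouse quantification at the time of peak effect, compound given i.p. in 0.5% methylcellulose. Groups of at least eight mice received varied doses until at least two points fell between 100 and 0% response. PI = TD50/ED50 MES.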
# Rattus norvegicus [10] = species: Rattus norvegicus; test: Protective index, ratio of TD50 for albino Sprague-Dawley rat to ED50 for albino Sprague-Dawley rat by maximal electroshock-induced seizure test; assay type: functional
# Mus musculus [11] = test: Neurotoxicity in albino Carworth Farms No.1 mouse assessed as motor impairment at 30 mg/kg, ip after 0.5 hrs by rotarod test; assay type: toxicity, organism-based; set-up: dose 30 mg/kg, route intraperitoneal; conditions: in vivo; in short: as §5
# Mus musculus [12] = test: Anticonvulsant activity in albino Carworth Farms No.1 mouse assessed as protection against subcutaneous metrazol-induced seizure at 30 mg/kg, ip after 4 hrs; assay type: functional, organism-based; set-up: dose 30 mg/kg; in short: as §1
# Mus musculus [13] = test: Anticonvulsant activity in albino Carworth Farms No.1 mouse assessed as protection against electric-current for 3 secs-induced seizure at 75 mg/kg, ip after 0.25 hrs by 6Hz minimal clonic seizure test; assay type: functional, organism-based; set-up: dose 75 mg/kg; in short: as §2
# Mus musculus [14] = test: Anticonvulsant activity in albino Carworth Farms No.1 mouse assessed as protection against subcutaneous metrazol-induced seizure at 100 mg/kg, ip after 4 hrs; assay type: functional, organism-based; set-up: dose 100 mg/kg; in short: as §1
# Mus musculus [15] = test: Neurotoxicity in albino Carworth Farms No.1 mouse assessed as motor impairment at 30 mg/kg, ip after 4 hrs by rotarod test; assay type: toxicity, organism-based; set-up: dose 30 mg/kg, route intraperitoneal; conditions: in vivo; in short: as §5
# [16] = Neurotoxicity in po dosed albino Sprague-Dawley rat assessed as motor impairment after 0.25 hrs by rotarod test; assay type: toxicity, organism-based; conditions: in vivo; in short: as §3
# Mus musculus [17] = test: Anticonvulsant activity in albino Carworth Farms No.1 mouse assessed as protection against maximal electroshock-induced seizure at 100 mg/kg, ip after 4 hrs; assay type: functional, organism-based; set-up: dose 100 mg/kg
# In short: (§6)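 Mouse MES test with compound given i.p. (30, 100 or 300 mg/kg) in 0.5% methylcellulose; tested at 0.5 and 4 h. Corneal stimulus of 50 mA at 60 Hz for 0.2 s, electrodes primed with 0.5% butacaine in 0.9% NaCl. Protection is abolition of hindlimb tonic extension; scored as protected/tested.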
# Rattus norvegicus [18] = test: Anticonvulsant activity in po dosed albino Sprague-Dawley rat assessed as protection against subcutaneous metrazol-induced seizure after 0.25 hrs; assay type: functional; in short: as §3
# Mus musculus [19] = test: Toxicity in albino Carworth Farms No.1 mouse assessed as sedation at 300 mg/kg, ip after 0.5 hrs by rotarod test; assay type: organism-based; set-up: dose 300 mg/kg, route intraperitoneal; conditions: in vivo
# In short: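 Mice (18–25 g) were given 30, 100 or 300 mg/kg i.p. in 0.5% (v/v) aqueous methylcellulose. Neurotoxicity was checked on a 6 r.p.m. rotorod 30 min and 4 h after dosing and scored as inability to keep equilibrium. Death following tonic extension and sedation were recorded as observations (number of animals/number tested).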
# Rattus norvegicus [20] = test: Anticonvulsant activity in albino Sprague-Dawley rat assessed as protection against pilocarpine-induced status epilepticus at 65 mg/kg, ip measured after time from first stage 3 seizures; assay type: functional, organism-based; set-up: dose 65 mg/kg; in short: as §4
# Rattus norvegicus [21] = species: Rattus norvegicus; test: Inhibition of voltage-gated sodium channel in Wistar rat cerebral prefrontal coronal slices assessed as decrease of […] current-induced current amplitude at 10 uM after 5 mins by whole cell voltage clamp method (reference value: 4.2%); set-up: scale not given: the % may be the effect or the level left
# Mus musculus [22] = test: Neurotoxicity in albino Carworth Farms No.1 mouse assessed as motor impairment at 300 mg/kg, ip after 4 hrs by rotarod test; assay type: toxicity, organism-based; set-up: dose 300 mg/kg, route intraperitoneal; conditions: in vivo; in short: as §5
# Mus musculus [23] = test: Anticonvulsant activity in albino Carworth Farms No.1 mouse assessed as protection against maximal electroshock-induced seizure at 100 mg/kg, ip after 0.5 hrs; assay type: functional, organism-based; set-up: dose 100 mg/kg; in short: as §6
# Mus musculus [24] = test: Neurotoxicity in albino Carworth Farms No.1 mouse assessed as motor impairment at 300 mg/kg, ip after 0.5 hrs by rotarod test; assay type: toxicity, organism-based; set-up: dose 300 mg/kg, route intraperitoneal; conditions: in vivo; in short: as §5
# Mus musculus [25] = test: Anticonvulsant activity in albino Carworth Farms No.1 mouse assessed as protection against maximal electroshock-induced seizure at 300 mg/kg, ip after 0.5 hrs; assay type: functional, organism-based; set-up: dose 300 mg/kg; in short: as §6
smiles,measurement,setting,value
O=C1NC(=O)[C@@H]2CCCN2[C@H]1c1ccccc1,Activity,Mus musculus [1],inactive
same,Activity,Mus musculus [2],Active
same,Time,Rattus norvegicus [3],0.25 h
same,Activity,Rattus norvegicus [4],-22.5 g
same,Activity,Rattus norvegicus [5],Active
same,Activity,Mus musculus [6],Non-toxic
same,Activity,Mus musculus [7],inactive
same,Activity,Rattus norvegicus [8],14.1%
same,TD50 at 0.25 h,[9],122 mg/kg
same,Ratio TD50/ED50,Rattus norvegicus [10],>12.6
same,Activity,Mus musculus [11],Non-toxic
same,Activity,Mus musculus [12],inactive
same,Activity,Mus musculus [13],Active
same,Activity,Mus musculus [14],inactive
same,Activity,Mus musculus [15],Non-toxic
same,TD50 at 0.25 h,[16],> 500 mg/kg
same,Activity,Mus musculus [17],inactive
same,ED50,Rattus norvegicus [18],114 mg/kg
same,Activity,Mus musculus [19],Toxic
same,Activity,Rattus norvegicus [20],Active
same,Activity,Rattus norvegicus [21],5.3%
same,Activity,Mus musculus [22],Non-toxic
same,Activity,Mus musculus [23],Active
same,Activity,Mus musculus [24],Non-toxic
same,Activity,Mus musculus [25],inactive

# Source: ChEMBL document CHEMBL1909525, “Synthesis and anticonvulsant activity of novel 2,6-diketopiperazine derivatives. Part 1: perhydropyrrole[1,2-a]pyrazines” (Eur J Med Chem, 2011)
